Source: paper PMC6431256 (Biochemistry, 2018)

Molecular target: full-length Pin1 (Pin1FL) (Homo sapiens, UniProt Q13526)
Experiment: NMR 15N-1H HSQC titration, binding to full-length Pin1
How it was run: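 15N-labeled Pin1FL and Pin1WW were expressed separately in M9 medium with 15NH4Cl, induced with 1 mM IPTG at OD600 0.5 for 4 h, and purified by Ni affinity and gel filtration (20 mM HEPES pH 7.5, 50 mM NaCl, 5 mM EDTA; Pin1FL with 1 mM TCEP). Unlabeled phosphopeptides (dialyzed into matching buffer) were titrated at 0–637 µM into 100 µM protein. 1H-15N HSQC spectra were recorded at 25 °C and 600 MHz. Apparent KD was fitted from chemical shift changes, with 15N weighted 0.17.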

full-length Pin1 (Pin1FL), sequence (Q13526 whole entry): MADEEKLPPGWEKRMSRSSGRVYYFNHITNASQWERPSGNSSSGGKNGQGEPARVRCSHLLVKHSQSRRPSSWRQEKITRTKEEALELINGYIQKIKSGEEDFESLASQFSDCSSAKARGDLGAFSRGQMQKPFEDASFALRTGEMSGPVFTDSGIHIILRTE

## KVAKpSPKKAKAW [H1.5]
Pin1FL and Pin1WW, in words
  interaction strength with Pin1 among H1 peptides: fairly low affinity
Compared with Pin1WW
  apparent affinity for full-length Pin1 relative to WW domain: decrease
